Test results: ChEMBL document CHEMBL4138150, “Quinoline derivatives bearing pyrazole moiety: Synthesis and biological evaluation as possible antibacterial and antifungal agents” (2018)
Values after ≈ are worked out from the molar mass of the structure shown.

How the values were obtained:
Klebsiella pneumoniae [1] = test: Antimicrobial activity against Klebsiella pneumoniae RCMB 010093 after overnight incubation by macro-tube dilution technique; assay type: functional
How it was run: (§1)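 Macro-tube twofold dilution following NCCLS guidance, run in nutrient broth. The first tube held 10 mg compound in 2.0 mL DMSO and was serially halved 1:1 into 1.0 mL broth through tube 14; tube 15 was the control. The inoculum was suspended to turbidity in 5.0 mL broth, 0.2 mL was diluted into 40 mL, and 1.0 mL was added per tube. Tubes were incubated overnight at 37 °C. MIC was the lowest concentration with no growth.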

Proteus vulgaris [2] = test: Antimicrobial activity against Proteus vulgaris RCMB 010085 assessed as diameter of zone inhibition at 1 mg/ml after 24 hrs by agar well diffusion assay; assay type: functional, organism-based
How it was run: (§2)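 Agar well diffusion on nutrient agar spread with 100 µL of bacterial suspension at 1 x10^8 CFU/mL. Wells 10 mm wide were loaded with 100 µL of solution: test compounds at 5 mg/mL in DMSO, ampicillin or gentamycin standards at 1 mg/mL, DMSO negative control. Plates were incubated 24 h at 37 °C, and inhibition zone diameter (mm) was averaged over triplicates.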

Klebsiella pneumoniae [3] = test: Antimicrobial activity against Klebsiella pneumoniae RCMB 010093 assessed as diameter of zone inhibition at 1 mg/ml after 24 hrs by agar well diffusion assay; assay type: functional, organism-based; how it was run: as §2
Shigella flexneri [4] = test: Antimicrobial activity against Shigella flexneri RCMB 0100542 after overnight incubation by macro-tube dilution technique; assay type: functional; how it was run: as §1
Shigella flexneri [5] = test: Antimicrobial activity against Shigella flexneri RCMB 0100542 assessed as diameter of zone inhibition at 1 mg/ml after 24 hrs by agar well diffusion assay; assay type: functional, organism-based; how it was run: as §2
Proteus vulgaris [6] = test: Antimicrobial activity against Proteus vulgaris RCMB 010085 after overnight incubation by macro-tube dilution technique; assay type: functional; how it was run: as §1
Aspergillus fumigatus [7] = test: Antimicrobial activity against Aspergillus fumigatus RCMB 02564 assessed as diameter of zone inhibition at 1 mg/ml after 72 hrs by agar well diffusion assay; assay type: functional; conditions: RCMB 02564, 72 h, read-out: DIZ
Candida albicans [8] = test: Antimicrobial activity against Candida albicans RCMB 05035 after 72 hrs by macro-tube dilution technique; assay type: functional; conditions: RCMB 05035, 72 h
How it was run: (§3)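 Twofold macro-tube dilution following NCCLS guidance, run in malt extract broth. 10 mg compound in 2.0 mL DMSO in tube 1 was serially diluted 1:1 through tube 14 into 1.0 mL broth; tube 15 was the control. Culture was suspended to turbidity in 5.0 mL broth, 0.2 mL was diluted into 40 mL, and 1.0 mL was added per tube. Incubation was 72 h at 30 °C. MIC was the lowest concentration with no growth.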

Aspergillus fumigatus [9] = test: Antimicrobial activity against Aspergillus fumigatus RCMB 02564 after 72 hrs by macro-tube dilution technique; assay type: functional; conditions: RCMB 02564, 72 h; how it was run: as §3
Aspergillus clavatus [10] = test: Antimicrobial activity against Aspergillus clavatus RCMB 02593 after 72 hrs by macro-tube dilution technique; assay type: functional; conditions: RCMB 02593, 72 h; how it was run: as §3
Candida albicans [11] = test: Antimicrobial activity against Candida albicans RCMB 05035 assessed as diameter of zone inhibition at 1 mg/ml after 72 hrs by agar well diffusion assay; assay type: functional; conditions: RCMB 05035, 72 h, read-out: DIZ
Aspergillus clavatus [12] = test: Antimicrobial activity against Aspergillus clavatus RCMB 02593 assessed as diameter of zone inhibition at 1 mg/ml after 72 hrs by agar well diffusion assay; assay type: functional; conditions: RCMB 02593, 72 h, read-out: DIZ
Bacillus subtilis [13] = test: Antimicrobial activity against Bacillus subtilis RCMB 010063 after overnight incubation by macro-tube dilution technique; assay type: functional; how it was run: as §1
Klebsiella pneumoniae [14] = test: Antimicrobial activity against Klebsiella pneumoniae RCMB 010093 assessed as diameter of zone inhibition at 5 mg/ml after 24 hrs by agar well diffusion assay; assay type: functional; conditions: RCMB 010093, 24 h, read-out: DIZ
How it was run: (§4)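 Agar well diffusion: 100 µL of 1 x10^8 CFU/mL bacteria was spread on nutrient agar. 10 mm wells received 100 µL of compound at 5 mg/mL in DMSO, or ampicillin or gentamycin standards at 1 mg/mL. DMSO served as negative control. Plates were incubated 24 h at 37 °C. Inhibition zone diameter (mm) was measured as the mean of triplicates.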

Shigella flexneri [15] = test: Antimicrobial activity against Shigella flexneri RCMB 0100542 assessed as diameter of zone inhibition at 5 mg/ml after 24 hrs by agar well diffusion assay; assay type: functional; conditions: RCMB 0100542, 24 h, read-out: DIZ; how it was run: as §4
[16] = system: Staphylococcus epidermidis; test: Antimicrobial activity against Staphylococcus epidermidis RCMB 010024 after overnight incubation by macro-tube dilution technique; assay type: functional; how it was run: as §1
Shigella flexneri [17] = test: Potency index, ratio of Gentamycin IC50 to compound IC50 for Shigella flexneri RCMB 0100542; assay type: functional
Aspergillus fumigatus [18] = test: Antimicrobial activity against Aspergillus fumigatus RCMB 02564 assessed as diameter of zone inhibition at 5 mg/ml after 72 hrs by agar well diffusion assay; assay type: functional; conditions: RCMB 02564, 72 h, read-out: DIZ
How it was run: (§5)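 Fungi (1 x10^6 CFU/mL, 100 µL) were spread on Sabouraud dextrose agar. 10 mm wells were loaded with 100 µL of test solution at 5 mg/mL in DMSO, or amphotericin B standard at 1 mg/mL. A DMSO negative control was included. Plates were incubated 72 h at 28 °C. Inhibition zone diameter (mm) was recorded as the average of triplicate runs.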

Aspergillus clavatus [19] = test: Antimicrobial activity against Aspergillus clavatus RCMB 02593 assessed as diameter of zone inhibition at 5 mg/ml after 72 hrs by agar well diffusion assay; assay type: functional; conditions: RCMB 02593, 72 h, read-out: DIZ; how it was run: as §5
Proteus vulgaris [20] = test: Antimicrobial activity against Proteus vulgaris RCMB 010085 assessed as diameter of zone inhibition at 5 mg/ml after 24 hrs by agar well diffusion assay; assay type: functional; conditions: RCMB 010085, 24 h, read-out: DIZ; how it was run: as §4
Candida albicans [21] = test: Antimicrobial activity against Candida albicans RCMB 05035 assessed as diameter of zone inhibition at 5 mg/ml after 72 hrs by agar well diffusion assay; assay type: functional; conditions: RCMB 05035, 72 h, read-out: DIZ; how it was run: as §5
Bacillus subtilis [22] = test: Antimicrobial activity against Bacillus subtilis RCMB 010063 assessed as diameter of zone inhibition at 5 mg/ml after 24 hrs by agar well diffusion assay; assay type: functional; conditions: RCMB 010063, 24 h, read-out: DIZ; how it was run: as §4
Candida albicans [23] = test: Potency index, ratio of Amphotericin B IC50 to compound IC50 for Candida albicans RCMB 05035; assay type: functional
Staphylococcus aureus [24] = test: Antimicrobial activity against Staphylococcus aureus RCMB 010027 assessed as diameter of zone inhibition at 5 mg/ml after 24 hrs by agar well diffusion assay; assay type: functional; conditions: RCMB 010027, 24 h, read-out: DIZ; how it was run: as §4
Aspergillus clavatus [25] = test: Potency index, ratio of Amphotericin B IC50 to compound IC50 for Aspergillus clavatus RCMB 02593; assay type: functional
Proteus vulgaris [26] = test: Potency index, ratio of Gentamycin IC50 to compound IC50 for Proteus vulgaris RCMB 010085; assay type: functional
Staphylococcus aureus [27] = test: Antimicrobial activity against Staphylococcus aureus RCMB 010027 after overnight incubation by macro-tube dilution technique; assay type: functional; how it was run: as §1
[28] = system: Staphylococcus epidermidis; test: Antimicrobial activity against Staphylococcus epidermidis RCMB 010024 assessed as diameter of zone inhibition at 5 mg/ml after 24 hrs by agar well diffusion assay; assay type: functional; conditions: RCMB 010024, 24 h, read-out: DIZ; how it was run: as §4
[29] = system: Staphylococcus epidermidis; test: Potency index, ratio of Amphotericin B IC50 to compound IC50 for Staphylococcus epidermidis RCMB 010024; assay type: functional

| Compound | MIC (Klebsiella pneumoniae [1]) | MIC (Shigella flexneri [4]) | MIC (Proteus vulgaris [6]) | MIC (Candida albicans [8]) | MIC (Aspergillus fumigatus [9]) | MIC (Aspergillus clavatus [10]) | MIC (Bacillus subtilis [13]) | zone of inhibition at 5000 µg/mL (Klebsiella pneumoniae [14]) | zone of inhibition at 5000 µg/mL (Shigella flexneri [15]) | MIC [16] | zone of inhibition at 5000 µg/mL (Aspergillus fumigatus [18]) | zone of inhibition at 5000 µg/mL (Aspergillus clavatus [19]) | zone of inhibition at 5000 µg/mL (Proteus vulgaris [20]) | zone of inhibition at 5000 µg/mL (Candida albicans [21]) | zone of inhibition at 5000 µg/mL (Bacillus subtilis [22]) | zone of inhibition at 5000 µg/mL (Staphylococcus aureus [24]) | MIC (Staphylococcus aureus [27]) | zone of inhibition at 5000 µg/mL [28] | other results |
| --- | --- | --- | --- | --- | --- | --- | --- | --- | --- | --- | --- | --- | --- | --- | --- | --- | --- | --- | --- |
| GENTAMICIN | 0.24 µg/mL | 0.48 µg/mL | 1.95 µg/mL | – | – | – | – | – | – | – | – | – | – | – | – | – | – | – | inhibition zone (IZ) (Proteus vulgaris [2]): 23.4 mm; inhibition zone (IZ) (Klebsiella pneumoniae [3]): 26.3 mm; inhibition zone (IZ) (Shigella flexneri [5]): 24.8 mm |
| C[C@@H]1[C@H](O)[C@@H](C)/C=C/C=C/C=C/C=C/C=C/C=C/C=C/[C@H](O[C@@H]2O[C@H](C)[C@@H](O)[C@H](N)[C@@H]2O)C[C@@H]2O[C@](O)(C[C@@H](O)C[C@@H](O)[C@H](O)CC[C@@H](O)C[C@@H](O)CC(=O)O[C@H]1C)C[C@H](O)[C@H]2C(=O)O [AMPHOTERICIN B] | – | – | – | 0.48 µg/mL (≈ 0.519 µM) | 0.97 µg/mL (≈ 1.05 µM) | 1.95 µg/mL (≈ 2.11 µM) | – | – | – | – | – | – | – | – | – | – | – | – | zone of inhibition at 1000 µg/mL (Aspergillus fumigatus [7]): 23.7 mm; zone of inhibition at 1000 µg/mL (Candida albicans [11]): 26.4 mm; zone of inhibition at 1000 µg/mL (Aspergillus clavatus [12]): 21.9 mm |
| N#Cc1c(-c2ccc(Cl)cc2Cl)nn(-c2ccc3ccccc3n2)c1N | 0.49 µg/mL (≈ 1.29 µM) | 0.12 µg/mL (≈ 0.316 µM) | 0.98 µg/mL (≈ 2.58 µM) | 0.12 µg/mL (≈ 0.316 µM) | 0.98 µg/mL (≈ 2.58 µM) | 0.49 µg/mL (≈ 1.29 µM) | 0.12 µg/mL (≈ 0.316 µM) | 21.6 mm | 23.2 mm | 0.49 µg/mL (≈ 1.29 µM) | 20.9 mm | 22.3 mm | 20.6 mm | 24.8 mm | 25.8 mm | 21.6 mm | 0.49 µg/mL (≈ 1.29 µM) | 22.3 mm | Ratio (Shigella flexneri [17]): 4; Ratio (Candida albicans [23]): 4; Ratio (Aspergillus clavatus [25]): 4; Ratio (Proteus vulgaris [26]): 2 |
| COc1ccc(C2CC(c3ccc(Oc4ccc5ccccc5n4)cc3)=NN2c2ccccc2)cc1 (stereo not drawn) | 3.9 µg/mL (≈ 8.27 µM) | 0.48 µg/mL (≈ 1.02 µM) | 9.9 µg/mL (≈ 21 µM) | 0.48 µg/mL (≈ 1.02 µM) | 1.95 µg/mL (≈ 4.14 µM) | 3.9 µg/mL (≈ 8.27 µM) | 0.06 µg/mL (≈ 0.127 µM) | 26.1 mm | 23.3 mm | 0.24 µg/mL (≈ 0.509 µM) | 23.5 mm | 22.9 mm | 24.5 mm | 23.5 mm | 28.7 mm | 29 mm | 0.24 µg/mL (≈ 0.509 µM) | 26.2 mm | Ratio [29]: 2 |
